Target: HSA (human serum albumin) (Homo sapiens, UniProt P02768)
Assay: intrinsic fluorescence quenching, double-logarithmic plot
Format: binding
Settings: Tris-HCl pH 7.40, 298 K, no added metal ion
Procedure, shortened: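 HSA (1.00 × 10−4 mol L−1) titrated stepwise with test compound dissolved in DMSO. Emission spectra recorded at 300–600 nm with excitation at 292 nm and both slits at 15 nm. Spectra taken at 291, 298, 304 and 310 K. Intensities corrected for inner-filter effect. Ka and n derived from double-logarithmic fit of intensity versus quencher concentration.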

HSA (human serum albumin), sequence (P02768 25-609): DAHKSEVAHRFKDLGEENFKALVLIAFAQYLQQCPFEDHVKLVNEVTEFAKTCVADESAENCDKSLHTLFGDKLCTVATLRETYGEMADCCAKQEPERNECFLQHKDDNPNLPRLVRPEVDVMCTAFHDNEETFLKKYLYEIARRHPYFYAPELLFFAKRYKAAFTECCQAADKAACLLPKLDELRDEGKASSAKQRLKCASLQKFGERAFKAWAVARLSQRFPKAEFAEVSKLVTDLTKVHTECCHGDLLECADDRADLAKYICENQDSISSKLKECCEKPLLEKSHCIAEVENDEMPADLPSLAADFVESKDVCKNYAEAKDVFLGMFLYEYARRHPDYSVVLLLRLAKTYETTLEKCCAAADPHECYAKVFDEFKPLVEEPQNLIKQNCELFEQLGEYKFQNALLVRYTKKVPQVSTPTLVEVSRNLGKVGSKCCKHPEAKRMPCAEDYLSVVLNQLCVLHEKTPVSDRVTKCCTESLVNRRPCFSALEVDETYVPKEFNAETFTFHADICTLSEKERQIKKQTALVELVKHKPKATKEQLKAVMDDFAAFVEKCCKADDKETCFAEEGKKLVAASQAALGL

For COc1cc(/C=C/C(=O)O)ccc1O [FA, ferulic acid], the “Ka/(L.mol^-1)” value (n = 0.9857) was 2.5668 × 10^4 ±2.0417 L∙mol^−1.

With COC(=O)/C=C/c1ccc(O)c(OC)c1 [FAM, ferulic acid methyl ester] the “Ka/(L.mol^-1)” value (n = 1.0099) was 8.7256 × 10^4 ±1.1863 L∙mol^−1.

Source: article PMC10835327 (Heliyon, 2024)
